# HKDC1 inh = inhibitors of human hexokinase HKDC1 | inhibition, % at 20 µM | Q2TB90 | 340,000 compounds, 0.16% hits | recombinant HKDC1, G6PDH/diaphorase resazurin coupled fluorescence;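 active = inhibition above about 35% when tested at 20 µM, limit read from the data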;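 also: plate controls were DMSO wells with enzyme for no effect and DMSO wells lacking enzyme for full effect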
# Target sequence (Q2TB90 whole entry, looked up): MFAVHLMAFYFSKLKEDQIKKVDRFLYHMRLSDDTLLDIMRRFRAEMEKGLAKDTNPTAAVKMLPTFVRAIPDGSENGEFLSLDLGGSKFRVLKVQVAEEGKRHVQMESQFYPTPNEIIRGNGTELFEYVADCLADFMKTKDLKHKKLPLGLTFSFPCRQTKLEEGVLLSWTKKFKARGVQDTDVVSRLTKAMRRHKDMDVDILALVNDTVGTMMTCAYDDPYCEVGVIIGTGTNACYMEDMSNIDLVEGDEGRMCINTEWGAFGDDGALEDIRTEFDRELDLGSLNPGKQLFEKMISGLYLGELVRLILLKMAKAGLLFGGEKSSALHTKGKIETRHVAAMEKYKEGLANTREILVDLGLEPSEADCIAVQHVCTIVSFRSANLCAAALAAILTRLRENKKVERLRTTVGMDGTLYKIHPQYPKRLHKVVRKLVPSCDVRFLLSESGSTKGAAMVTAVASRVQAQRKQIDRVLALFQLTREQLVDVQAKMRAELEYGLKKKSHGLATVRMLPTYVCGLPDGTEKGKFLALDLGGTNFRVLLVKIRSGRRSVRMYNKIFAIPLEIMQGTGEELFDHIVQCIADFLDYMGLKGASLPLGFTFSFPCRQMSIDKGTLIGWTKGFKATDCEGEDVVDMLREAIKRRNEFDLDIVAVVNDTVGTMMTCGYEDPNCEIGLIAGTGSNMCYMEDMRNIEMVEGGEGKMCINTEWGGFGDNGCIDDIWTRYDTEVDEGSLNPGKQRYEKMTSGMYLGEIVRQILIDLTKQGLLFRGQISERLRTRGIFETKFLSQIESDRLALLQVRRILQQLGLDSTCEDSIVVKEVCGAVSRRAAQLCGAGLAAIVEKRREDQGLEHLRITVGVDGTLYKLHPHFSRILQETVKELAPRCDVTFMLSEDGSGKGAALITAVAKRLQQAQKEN
#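 Test system: Recombinant HKDC1 (HK5) hexokinase enzyme, produced in-house | Input: HKDC1 at 5 µg/mL | Buffer or medium: Tris pH 8.0 buffer with MgCl2, Tween-20, BSA, BME | Schedule: 90 min reaction incubation at room temperature, dark | Technique: Resazurin-to-resorufin fluorescence via G6PDH and diaphorase coupling, 525/613 nm | Controls: DMSO wells with and without enzyme mix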
# G6PDH CS = counter-screen for G6PDH assay hits: L. mesenteroides G6PDH inhibition. 200,000 compounds, 0.12% hits. inhibition, % at 5 µM. AID 1020. Purified L. mesenteroides G6PDH, diaphorase/resazurin coupled fluorescence, 45 min; in the data active = inhibition above about 50%
# PfG6PD inh = PfG6PD (Plasmodium falciparum) enzyme inhibition. PfGluPho enzyme, NADPH resazurin-diaphorase fluorescence. inhibition, % at 20 µM. 350,000 compounds, 0.78% hits. AID 504690;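 active = inhibition reaching at least a set limit at 20 µM in the primary screen, cut at about 59% in these data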;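 also: 0% = DMSO wells with substrate and 100% = DMSO wells lacking glucose-6-phosphate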
# Diaphorase act = diaphorase activation or chemical reduction counter-screen; Diaphorase/resazurin coupled assay, resorufin fluorescence, 16 min; hits give high values; 1 = vehicle wells, 0 = NADH-free wells; 190,000 compounds, 0.005% hits; AID 1229; activation factor at 20 µM;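 active = diaphorase activity raised at least twofold by the compound at 20 µM; inactive = activation factor below 2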
#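 Material: Clostridium kluyveri diaphorase, purified enzyme; Quantity: enzyme 0.07 U/mL final; Medium: HEPES pH 7.4 buffer with MgCl2 and Tween 20; Dosing: single compound dose of 20 µM, 1% DMSO final; Schedule: 16 min reaction at room temperature; Measured by: red resorufin fluorescence at 544/590 nm excitation/emission.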
# Diaph inh CS = counter-screen for diaphorase-based assays: diaphorase inhibitors and chemical oxidizers; inhibition, % at 20 µM; AID 1217; 190,000 compounds, 0.69% hits; diaphorase resazurin-to-resorufin fluorescence, NADH, 16 min; bacterial (C. kluyveri) enzyme, not human;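 active = primary screen inhibition at 20 µM above a set limit, cut at about 50% in these data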;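 also: plate controls were DMSO with full reaction for no effect and wells lacking NADH for full effect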
#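 Test system: Clostridium kluyveri diaphorase enzyme / Quantity: diaphorase at 0.14 U/mL in enzyme working solution / Incubation: 16-min room-temperature incubation before reading / Benchmarks: NADH-free wells as positive control, DMSO-only neutral wells / Signal: resorufin fluorescence 544/590 nm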
# PfG6PD confirm = confirmation of Plasmodium falciparum G6PD inhibitors; recombinant PfGluPho, NADPH-diaphorase-resazurin fluorescence; shares compounds with PfG6PD inh; 2,400 compounds, 34% hits; AID 504753; inhibition, % at 20 µM;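 active = inhibition of at least 50% at 20 µM in any single replicate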;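 also: 0% = DMSO with substrate and 100% = DMSO lacking glucose-6-phosphate substrate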
# Diaph ctr 10uM = counter-screen for P. falciparum G6PD inhibitors: diaphorase inhibitors, oxidizers; diaphorase-coupled resazurin reduction, fluorescence, NADPH 10 uM; shares compounds with PfG6PD inh; AID 504862; 820 compounds, 39% hits; inhibition, % at 20 µM;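 active = average inhibition reaching 50% or more with the compound at 20 µM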;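 also: resorufin red fluorescence formed as diaphorase reduces resazurin using NADPH; 0% = DMSO with enzyme and 100% = DMSO without enzyme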
# Diaphorase 30uM = diaphorase inhibition or oxidation at 30 uM NADPH | shares compounds with PfG6PD inh | Diaphorase/resazurin coupled assay, resorufin fluorescence | inhibition, % at 20 µM | 820 compounds, 29% hits;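 active = inhibition averaging 50% or more, tested at 20 µM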;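 also: 0% = DMSO with enzyme and 100% = DMSO wells lacking diaphorase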
# * marks the source's active call; other numbers are inactive results; . = no result given. An excerpt weighted towards active compounds, which were near 1.3% of everything screened.
SMILES,HKDC1 inh,G6PDH CS,PfG6PD inh,Diaphorase act,Diaph inh CS,PfG6PD confirm,others
COc1ccc2cc(CN(Cc3ccco3)C(=S)NCC3CCCO3)c(=O)[nH]c2c1 (stereo not drawn),-4.6,21.6,66.7*,.,.,14.1,
Cc1ccc(Nc2nnc(-c3ccc4c(c3)OCO4)o2)c(C)c1,0.6,.,69.7*,.,.,39.0,
CCCCCC(=O)NC(NC(=S)NC1CCS(=O)(=O)C1)C(Cl)(Cl)Cl (stereo not drawn),-10.7,3.6,62.8*,0.9,5.4,0.4,
CC1CCCC2(C1)NC(=S)c1c(sc3c1CCCC3)N2 (stereo not drawn),-3.4,4.9,64.3*,0.5,49.6,11.4,
NS(=O)(=O)c1cccc(NC(=O)COC(=O)Cn2cc(C(F)(F)F)ccc2=O)c1,-3.7,.,2.7,.,.,.,
CCOc1cc(/C=N/O)ccc1OCc1ccc(C)cc1,-6.3,-3.4,66.4*,0.8,21.3,41.8,
CC(NC(=O)c1ccco1)c1nc(-c2ccc(C(C)(C)C)cc2)no1 (stereo not drawn),-0.1,.,66.4*,.,.,4.4,
Nc1nc2ccccc2[nH]1,-3.1,.,-2.1,.,.,.,
COc1ccc(NS(=O)(=O)c2cc(NC(=O)C(CC(C)C)NC(N)=O)ccc2N2CCOCC2)cc1 (stereo not drawn),1.1,.,-0.7,.,.,.,
Cc1ccc(-c2cn3c(=S)[nH]nc3s2)cc1,-29.9,6.4,65.0*,0.6,35.7,37.9,
O=C(Nc1ncc([N+](=O)[O-])s1)c1ccc2c(c1)OCO2,0.9,.,125.9*,.,.,86.9*,Diaph ctr 10uM=83.5*;Diaphorase 30uM=78.2*
NNC(=O)CN1C(c2ccccc2Br)=Nc2ccc(Br)cc2C1c1ccccc1 (stereo not drawn),0.4,7.9,88.4*,0.9,6.7,59.6*,Diaph ctr 10uM=53.7*;Diaphorase 30uM=34.2
COc1ccc(NCc2cc3cc(OC)ccc3[nH]c2=O)cc1,4.8,35.9,72.5*,0.5,46.5,26.1,
Cc1c(Cl)c([N+](=O)[O-])nn1Cc1ccc(C(=O)N/N=C\c2cccc(Br)c2)o1,8.6,5.5,104.8*,1,2.7,61.0*,Diaph ctr 10uM=61.4*;Diaphorase 30uM=49.3
S=C(N/N=C/c1ccc2ncccc2c1)Nc1cccnc1,-6.4,-0.6,69.0*,0.8,17.9,8.9,
O=C(CN1CCN(c2cccc(C(F)(F)F)c2)CC1)Nc1ccc2c(c1)OCCCO2,.,.,3.3,.,.,.,
COC(=O)c1scc(C)c1S(=O)(=O)Nc1ccc(C)cc1,3.8,.,70.1*,.,.,20.8,
CCc1ccc(NC(=O)CSc2nnnn2C)cc1,1.9,.,-2.4,.,.,.,
O=c1[nH]c(CN2CCN(c3ccccc3O)CC2)nc2scc(-c3ccccc3Cl)c12,-3.0,.,15.0,.,.,.,
O=C1CCC[C@@H]2[C@H]3CCC[N+]4([O-])CCC[C@@H](CN12)[C@@H]34 (stereo partly drawn),3.2,.,9.3,.,.,.,
O=c1o[nH]c(-c2ccccc2)c1-c1ccccc1,-5.0,.,2.0,.,.,.,
O=C(Oc1c(Br)cc(C(=S)N2CCOCC2)cc1Br)c1ccc(Cl)cc1,1.7,4.6,66.5*,1,4.1,9.2,
COCc1cc(CN2CCCC2)c(O)c2ncccc12,-9.7,43.0,24.4,0.6,44.0,.,
CCOc1ccc(C(Nc2cccnc2)c2cc(Cl)c3cccnc3c2O)cc1 (stereo not drawn),-30.6,27.6,21.2,0.7,29.8,.,
COc1cc2c(cc1OC)C(=O)C(c1ccc3c(c1)OCO3)CC2 (stereo not drawn),.,.,-4.3,.,.,.,
SMILES,HKDC1 inh,G6PDH CS,PfG6PD inh,Diaphorase act,Diaph inh CS,PfG6PD confirm,others
CCN(C(C)=O)c1cnc(C=NNC(N)=S)c2ccccc12,-16.5,.,34.2,.,.,.,
Nc1cc(S(=O)(=O)Nc2cc(Cl)ccc2Cl)ccc1N1CCOCC1,-14.8,.,61.2*,.,.,22.9,
Cc1ccc(/C=C/C(=O)NCc2ccc3c(c2)OCO3)o1,-2.8,5.4,78.1*,0.9,14.3,30.2,
COC(=O)[C@H](CC(C)C)N1Cc2cc(OC)cc(OC)c2-c2ccccc2S1(=O)=O,2.1,.,64.5*,.,.,12.2,
COc1ccc2[nH]c(=O)c(CNc3cccc(C)c3)cc2c1,20.2,41.9,68.7*,0.6,39.9,-1.7,
Cc1ccc(/C=C/C(=O)NCCc2cccc(Cl)c2)o1,-3.6,.,62.5*,.,.,49.1*,Diaph ctr 10uM=-5.9;Diaphorase 30uM=16.2
O=C(Cn1c(=O)oc2ccccc21)N1CCCC1,-7.9,.,0.6,.,.,.,
COCC(=O)Oc1cc(-c2ccc(C)cc2C)c(OC(=O)COC)c(-c2ccc(C)cc2C)c1,.,.,7.4,.,.,.,
Cc1cccc(NC(=S)NCCc2ccccc2)n1,-2.0,1.4,69.8*,0.9,12.8,23.6,
O=C(NCc1ccccc1)/C(=C\c1cccc([N+](=O)[O-])c1)NC(=O)c1ccco1,.,.,-5.8,.,.,.,
COc1cccc(/C=N/NC(=O)CCCc2ccc(OC)c(C)c2)c1,2.5,1.2,77.3*,0.8,19.5,23.4,
CN1CCc2cccc3c2[C@H]1Cc1ccc(O)c(O)c1-3,4.0,43.8,86.9*,0.2,78.0*,88.9*,Diaph ctr 10uM=20.9;Diaphorase 30uM=3.4
CCCCCCN1C[C@H](n2cc(-c3ccc(F)cc3)nn2)[C@@H](O)C[C@@H]1c1ccc(Cl)cc1,.,.,38.1,.,.,.,
O=C1Nc2cc(C(=O)NCCN3CCCCCC3)ccc2S/C1=C/c1ccccc1F,.,.,99.0*,.,.,45.0,
CCCCCCCC#Cc1ccccc1/C=N/S(=O)c1ccc(C)cc1 (stereo not drawn),7.2,2.9,37.2,0.9,11.6,.,
O=S(=O)(c1cccs1)N1CN(Cc2cccs2)c2nc3ccccc3nc21,10.4,-35.4,68.7*,0.7,29.5,35.1,
CC(C)C1(C(C)C)OC(=O)c2ccccc21,-19.5,0.4,8.2,0.9,5.2,.,
O=C(c1ccc(S(=O)(=O)N2CCCC2)cc1)N1CCCCC1,-3.6,.,0.2,.,.,.,
CCCCCC(=O)NC(NC(=S)N1CCOCC1)C(Cl)(Cl)Cl (stereo not drawn),-3.8,13.6,-6.0,1,0.2,.,
CC1(C)C2CCC(CN)C1C2 (stereo not drawn),.,.,-9.2,.,.,.,
COc1cc(OC)c(C2CC(=O)N3CN(c4ccccc4C)CSC3=C2C#N)cc1OC (stereo not drawn),.,7.4,.,0.5,47.7,.,
Clc1cccc(Cl)c1CNc1ccc(N2CCCC2)cc1,8.6,14.2,96.3*,0.2,76.5*,54.6*,Diaph ctr 10uM=-1.3;Diaphorase 30uM=-2.3
Clc1ccc2nc(-c3ccccc3)cn2c1,-0.4,.,64.4*,.,.,36.5,
O=[N+]([O-])c1ccc(Sc2cccc3cccnc23)c2cccnc12,7.4,23.0,94.3*,0.4,59.1*,52.6*,Diaph ctr 10uM=66.4*;Diaphorase 30uM=46.4
Cc1ccc(N=Nc2c(N)[nH]n3c(=O)cc(C)nc23)cc1,-10.2,-2.5,-1.2,0.8,20.9,.,

# Screens as filed in PubChem.
